Assay results: ChEMBL document CHEMBL3525925, “In vitro studies on the oxidative metabolism of 20(s)-ginsenoside Rh2 in human, monkey, dog, rat, and mouse liver microsomes, and human liver s9” (Drug Metab Dispos, 2012)

Legend:
[1] = target: T1, Cytochrome P450 1B1 (Homo sapiens, UniProt Q16678); experiment: Drug metabolism in human recombinant CYP1B1 mediated oxidative metabolism at 10 uM; assay type: ADME; conditions: recombinant enzyme
T1 sequence (Q16678 whole entry): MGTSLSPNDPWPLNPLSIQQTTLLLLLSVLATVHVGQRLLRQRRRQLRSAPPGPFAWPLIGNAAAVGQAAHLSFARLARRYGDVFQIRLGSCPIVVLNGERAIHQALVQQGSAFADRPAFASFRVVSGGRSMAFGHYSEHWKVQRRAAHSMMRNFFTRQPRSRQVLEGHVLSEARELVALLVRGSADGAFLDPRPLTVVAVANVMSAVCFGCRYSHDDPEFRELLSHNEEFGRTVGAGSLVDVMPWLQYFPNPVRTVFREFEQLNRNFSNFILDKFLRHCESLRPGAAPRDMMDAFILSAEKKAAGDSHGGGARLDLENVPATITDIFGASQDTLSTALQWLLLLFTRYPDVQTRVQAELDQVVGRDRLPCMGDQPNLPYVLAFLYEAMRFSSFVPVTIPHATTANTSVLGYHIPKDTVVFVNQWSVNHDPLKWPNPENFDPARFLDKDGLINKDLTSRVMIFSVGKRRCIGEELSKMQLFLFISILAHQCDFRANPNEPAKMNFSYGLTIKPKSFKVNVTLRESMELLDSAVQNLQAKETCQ
In short: (§1)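 Recombinant human P450 at 50 nM incubated with 10 µM Rh2 and 2 mM NADPH in 100 mM potassium phosphate pH 7.4, 37°C, 60 min; ice-cold acetonitrile stop; duplicates; metabolites detected by LC/ion-trap MSn.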

[2] = target: Cytochrome P450 2D6 (Homo sapiens, UniProt P10635); experiment: Drug metabolism in human recombinant CYP2D6 mediated oxidative metabolism at 10 uM; assay type: ADME; conditions: recombinant enzyme; in short: as §1
Sequence of Cytochrome P450 2D6 (P10635 whole entry): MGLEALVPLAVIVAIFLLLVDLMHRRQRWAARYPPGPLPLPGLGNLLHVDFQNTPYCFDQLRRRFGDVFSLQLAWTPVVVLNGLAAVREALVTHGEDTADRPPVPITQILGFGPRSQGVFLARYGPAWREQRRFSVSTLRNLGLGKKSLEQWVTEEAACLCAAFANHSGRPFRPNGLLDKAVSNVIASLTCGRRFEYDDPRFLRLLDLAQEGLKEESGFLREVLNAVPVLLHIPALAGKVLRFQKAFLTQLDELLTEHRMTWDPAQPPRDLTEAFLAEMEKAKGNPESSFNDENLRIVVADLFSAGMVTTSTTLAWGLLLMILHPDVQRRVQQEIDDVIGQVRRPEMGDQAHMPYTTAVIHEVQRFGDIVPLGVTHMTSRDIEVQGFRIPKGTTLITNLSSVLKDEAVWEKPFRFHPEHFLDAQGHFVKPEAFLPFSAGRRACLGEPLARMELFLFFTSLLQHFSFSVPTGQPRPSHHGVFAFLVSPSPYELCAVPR

[3] = test system: Liver microsome; experiment: Drug metabolism in human liver microsomes assessed as oxidative metabolism at 10 uM in presence of 1 uM sulfaphenazole CYP2C9 inhibitor; assay type: ADME
In short: (§2)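 Pooled human liver microsomes (1 mg/ml, mixed-gender, 50 donors), 10 µM Rh2, 2 mM NADPH and selective inhibitor in 100 mM potassium phosphate pH 7.4; 37°C, 60 min; ice-cold acetonitrile stop; uninhibited controls; duplicates; formation of M1-2, M1-3 and M1-4+M1-5 quantified by LC/ion-trap MSn.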

[4] = test system: Liver microsome; experiment: Drug metabolism in human liver microsomes assessed as oxidative metabolism at 10 uM in presence of 10 uM ketoconazole CYP3A inhibitor; assay type: ADME; in short: as §2
[5] = Oral bioavailability in beagle dog at 8 mg/kg; assay type: ADME, organism-based, Canis lupus familiaris; conditions: in vivo
[6] = target: T2, Cytochrome P450 1A2 (Homo sapiens, UniProt P05177); experiment: Drug metabolism in human recombinant CYP1A2 mediated oxidative metabolism at 10 uM; assay type: ADME; conditions: recombinant enzyme; in short: as §1
T2 sequence (P05177 whole entry): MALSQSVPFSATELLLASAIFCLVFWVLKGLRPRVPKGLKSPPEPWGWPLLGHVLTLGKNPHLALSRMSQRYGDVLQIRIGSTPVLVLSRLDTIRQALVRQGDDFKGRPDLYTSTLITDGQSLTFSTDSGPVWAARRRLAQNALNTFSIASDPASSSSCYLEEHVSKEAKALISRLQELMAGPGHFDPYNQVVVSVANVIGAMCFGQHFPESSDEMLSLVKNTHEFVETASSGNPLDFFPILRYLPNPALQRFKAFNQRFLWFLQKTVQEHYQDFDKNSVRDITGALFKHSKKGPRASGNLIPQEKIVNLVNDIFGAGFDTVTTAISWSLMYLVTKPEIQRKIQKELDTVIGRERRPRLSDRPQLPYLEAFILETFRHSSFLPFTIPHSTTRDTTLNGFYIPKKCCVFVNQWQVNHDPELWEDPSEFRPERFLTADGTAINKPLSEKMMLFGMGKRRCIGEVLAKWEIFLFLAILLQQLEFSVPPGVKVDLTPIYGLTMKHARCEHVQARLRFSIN

[7] = Drug excretion in rat feces at 50 mg/kg, po; assay type: ADME, organism-based; design: dose 50 mg/kg, route oral; conditions: faeces, read-out: Drug excretion
[8] = target: Cytochrome P450 2C19 (Homo sapiens, UniProt P33261); experiment: Drug metabolism in human recombinant CYP2C19 mediated oxidative metabolism at 10 uM; assay type: ADME; conditions: recombinant enzyme; in short: as §1
Sequence of Cytochrome P450 2C19 (P33261 whole entry): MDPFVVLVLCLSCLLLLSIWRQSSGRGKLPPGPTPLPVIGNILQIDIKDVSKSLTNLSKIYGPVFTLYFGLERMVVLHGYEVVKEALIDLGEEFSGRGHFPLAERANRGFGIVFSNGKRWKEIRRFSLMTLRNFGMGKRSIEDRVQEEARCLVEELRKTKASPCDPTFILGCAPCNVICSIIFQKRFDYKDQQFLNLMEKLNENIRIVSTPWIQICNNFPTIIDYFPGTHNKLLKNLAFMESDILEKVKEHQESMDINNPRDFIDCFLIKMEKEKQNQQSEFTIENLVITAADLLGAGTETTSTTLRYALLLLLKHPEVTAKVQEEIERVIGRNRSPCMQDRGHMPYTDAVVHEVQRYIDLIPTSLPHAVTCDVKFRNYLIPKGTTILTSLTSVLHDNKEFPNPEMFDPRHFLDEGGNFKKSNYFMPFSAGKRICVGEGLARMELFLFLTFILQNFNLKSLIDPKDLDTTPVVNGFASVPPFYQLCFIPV

[9] = target: Cytochrome P450 2E1 (Homo sapiens, UniProt P05181); experiment: Drug metabolism in human recombinant CYP2E1 mediated oxidative metabolism at 10 uM; assay type: ADME; conditions: recombinant enzyme; in short: as §1
Sequence of Cytochrome P450 2E1 (P05181 whole entry): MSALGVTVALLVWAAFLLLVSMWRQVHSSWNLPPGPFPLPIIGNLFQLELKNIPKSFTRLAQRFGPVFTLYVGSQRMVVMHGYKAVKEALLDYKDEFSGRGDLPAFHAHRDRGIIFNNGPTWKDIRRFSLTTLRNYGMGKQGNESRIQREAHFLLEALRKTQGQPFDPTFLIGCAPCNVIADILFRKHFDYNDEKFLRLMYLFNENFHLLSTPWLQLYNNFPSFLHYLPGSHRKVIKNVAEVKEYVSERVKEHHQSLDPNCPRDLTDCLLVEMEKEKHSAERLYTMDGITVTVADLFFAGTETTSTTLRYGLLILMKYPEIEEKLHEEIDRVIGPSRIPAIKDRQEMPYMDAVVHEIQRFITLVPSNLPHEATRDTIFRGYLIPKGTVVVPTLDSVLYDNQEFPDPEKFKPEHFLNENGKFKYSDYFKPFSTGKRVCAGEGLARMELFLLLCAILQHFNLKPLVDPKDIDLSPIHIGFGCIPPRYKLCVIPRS

[10] = target: Cytochrome P450 2C9 (Homo sapiens, UniProt P11712); experiment: Drug metabolism in human recombinant CYP2C9 mediated oxidative metabolism at 10 uM; assay type: ADME; conditions: recombinant enzyme; in short: as §1
Sequence of Cytochrome P450 2C9 (P11712 whole entry): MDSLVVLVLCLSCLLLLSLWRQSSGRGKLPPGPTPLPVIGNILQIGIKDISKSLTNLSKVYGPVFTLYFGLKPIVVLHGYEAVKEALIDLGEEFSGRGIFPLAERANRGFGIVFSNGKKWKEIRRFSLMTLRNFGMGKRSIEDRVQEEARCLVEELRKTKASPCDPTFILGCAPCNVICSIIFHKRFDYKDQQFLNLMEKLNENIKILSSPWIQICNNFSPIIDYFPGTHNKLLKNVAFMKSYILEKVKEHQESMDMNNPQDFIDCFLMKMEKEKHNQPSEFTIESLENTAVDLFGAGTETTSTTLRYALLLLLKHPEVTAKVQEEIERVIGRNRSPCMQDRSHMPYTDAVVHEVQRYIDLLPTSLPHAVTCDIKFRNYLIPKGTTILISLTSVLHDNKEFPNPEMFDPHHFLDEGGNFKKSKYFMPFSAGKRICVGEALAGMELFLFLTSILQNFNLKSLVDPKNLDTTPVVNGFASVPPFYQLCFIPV

[11] = Drug excretion in rat urine at 50 mg/kg, po; assay type: ADME, organism-based; design: dose 50 mg/kg, route oral; conditions: in vivo
[12] = test system: Liver microsome; experiment: Drug metabolism in human liver microsomes assessed as oxidative metabolism at 10 uM in presence of 0.1 uM alpha-naphthoflavone CYP1A2 inhibitor; assay type: ADME; in short: as §2
[13] = target: T3, Cytochrome P450 4A11 (Homo sapiens, UniProt Q02928); experiment: Drug metabolism in human recombinant CYP4A11 mediated oxidative metabolism at 10 uM; assay type: ADME; conditions: recombinant enzyme; in short: as §1
T3 sequence (Q02928 whole entry): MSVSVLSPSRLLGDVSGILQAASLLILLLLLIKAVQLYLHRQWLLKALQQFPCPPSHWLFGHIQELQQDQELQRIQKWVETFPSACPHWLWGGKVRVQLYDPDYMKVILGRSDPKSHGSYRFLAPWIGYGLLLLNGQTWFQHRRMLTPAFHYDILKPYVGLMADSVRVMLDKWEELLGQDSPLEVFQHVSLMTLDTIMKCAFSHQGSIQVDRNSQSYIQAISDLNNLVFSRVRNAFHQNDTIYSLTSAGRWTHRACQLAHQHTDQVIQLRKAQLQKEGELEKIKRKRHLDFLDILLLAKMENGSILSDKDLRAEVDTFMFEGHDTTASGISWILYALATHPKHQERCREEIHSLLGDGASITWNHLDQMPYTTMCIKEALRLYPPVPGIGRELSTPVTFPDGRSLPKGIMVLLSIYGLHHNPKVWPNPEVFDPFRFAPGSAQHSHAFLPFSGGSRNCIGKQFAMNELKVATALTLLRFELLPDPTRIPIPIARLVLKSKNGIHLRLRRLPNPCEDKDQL

[14] = test system: Liver microsome; experiment: Drug metabolism in human liver microsomes assessed as oxidative metabolism at 10 uM in presence of 0.4 uM ticlopidine CYP2B6/CYP2C19 inhibitor; assay type: ADME; in short: as §2
[15] = test system: Liver; experiment: Drug uptake in rat liver at 50 mg/kg, po; assay type: ADME, organism-based; design: dose 50 mg/kg, route oral; conditions: in vivo, read-out: Drug uptake

CC(C)=CCC[C@](C)(O)[C@H]1CC[C@]2(C)[C@@H]1[C@H](O)C[C@@H]1[C@@]3(C)CC[C@H](O[C@@H]4O[C@H](CO)[C@@H](O)[C@H](O)[C@H]4O)C(C)(C)[C@@H]3CC[C@]12C [GINSENOSIDE RH2]
Drug metabolism [1]: metabolite_not_detected | Drug metabolism [2]: metabolite_not_detected | Drug metabolism [3]: metabolite_detected | Drug metabolism [4]: metabolite_not_detected | bioavailability [5]: 55% | Drug metabolism [6]: metabolite_not_detected | dose excreted [7]: < 10% | Drug metabolism [8]: metabolite_not_detected | Drug metabolism [9]: metabolite_not_detected | Drug metabolism [10]: metabolite_not_detected | Drug excretion [11]: metabolite_not_detected | Drug metabolism [12]: metabolite_detected | Drug metabolism [13]: metabolite_not_detected | Drug metabolism [14]: metabolite_detected | concentration [15]: 60 µM
